Laboratory results: ChEMBL document CHEMBL1136128, “3-(2-Benzyloxyphenyl)isoxazoles and isoxazolines: synthesis and evaluation as CFTR activators” (Bioorg Med Chem Lett, 2003)

Experiments:
[1] = substrate: COC(=O)C1CC(c2cc(Br)ccc2OCc2ccc(OC)cc2)=NO1; test: (§1) Vmax (maximal I influx) of compound against CFTR (cystic fibrosis transmembrane conductance regulator) in rat was determined
Method in brief: (§2)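 Cells stably co-expressing human wild-type CFTR and YFP-H148Q were grown to confluence in 96-well plates and washed in PBS. Compounds were added from DMSO stocks, with full dose–responses run. A 100 mM inward iodide gradient was applied at 37 °C. Iodide influx was taken from the slope of the YFP fluorescence time course. Kd and Vmax (mM/s) are means of three or more experiments.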

[2] = substrate: COC(=O)C1CC(c2ccccc2OCc2ccc(Br)cc2)=NO1; test: as §1; method in brief: as §2
[3] = substrate: COC(=O)C1CC(c2ccccc2OCc2ccc(OC)cc2)=NO1; test: as §1; method in brief: as §2
[4] = substrate: COC(=O)C1CC(c2ccccc2OCc2cccc(OC)c2)=NO1; test: as §1; method in brief: as §2
[5] = substrate: COC(=O)c1cc(-c2ccccc2OCc2ccc(Br)cc2)no1; test: as §1; method in brief: as §2
[6] = substrate: COC(=O)c1onc(-c2ccccc2OCc2ccc(Br)cc2)c1C(=O)OC; test: as §1; method in brief: as §2
[7] = substrate: COc1ccc(COc2ccc(Br)cc2-c2cc(CO)on2)cc1; test: as §1; method in brief: as §2
[8] = substrate: COc1ccc(COc2ccccc2-c2cc(CCO)on2)cc1; test: as §1; method in brief: as §2
[9] = substrate: COc1ccc(COc2ccccc2-c2cc(CO)on2)cc1; test: as §1; method in brief: as §2
[10] = substrate: COc1ccc(COc2ccccc2C2=NOC(CCl)C2)cc1; test: as §1; method in brief: as §2
[11] = substrate: COc1ccc(COc2ccccc2C2=NOC(CO)C2)cc1; test: as §1; method in brief: as §2
[12] = substrate: COc1cccc(COc2ccccc2-c2cc(CCO)on2)c1; test: as §1; method in brief: as §2
[13] = substrate: COc1cccc(COc2ccccc2-c2cc(CO)on2)c1; test: as §1; method in brief: as §2
[14] = substrate: COc1cccc(COc2ccccc2C2=NOC(CCl)C2)c1; test: as §1; method in brief: as §2
[15] = substrate: COc1cccc(COc2ccccc2C2=NOC(CO)C2)c1; test: as §1; method in brief: as §2
[16] = substrate: ClCc1cc(-c2ccccc2OCc2ccc(Br)cc2)no1; test: as §1; method in brief: as §2
[17] = substrate: OCCc1cc(-c2ccccc2OCc2ccc(Br)cc2)no1; test: as §1; method in brief: as §2
[18] = substrate: OCc1cc(-c2ccccc2OCc2ccc(Br)cc2)no1; test: as §1; method in brief: as §2

B1: Cystic fibrosis transmembrane conductance regulator (Rattus norvegicus), P34158 (protein)
chain: MQKSPLEKASFISKLFFSWTTPILRKGYRHHLELSDIYQAPSSDSADHLSEKLEREWDREQASKKKPQLIHALRRCFVWRFVFYGVLLYLGEVTKAVQPVLLGRIIASYDPDNTEERSIAIYLGIGLCLLFIVRTLLLHPAIFGLHHIGMQMRIAMFSLIYKKTLKLSSRVLDKISIGQLISLLSNNLNKFDEGLALAHFIWIAPLQVVLLMGLLWDLLQFSAFCGLGLLIVLVIFQAILGKMMVKYRDKRAAKINERLVITSEVIDNIYSVKAYCWESAMEKIIESLREEELKMTRRSAYMRFFTSSAFFFSGFFVVFLSVLPYTVINGIVLRKIFTTISFCIVLRMSVTRQFPTAVQIWYDSLGMIRKIQDFLQTQEYKVLEYNLMFTGLVMENVTAFWEEGFQELLEKVQLNNDDRKTSNGENHLSFSHLCLVGNPVLKNINLNIKKGEMLAITGSTGAGKTSLLMLILGELEASEGIIKHSGRVSFSSQISWIMPGTIKENIIFGVSYDEYRYKSVVKACQLQEDITKFAEQDNTVLGEGGVTLSGGQRARISLARAVYKDADLYLLDSPFGYLDVLTEEQIFESCVCKLMASKTRILVTSKMEQLKKADKILILHEGSSYFYGTFSELQSLRPDFSSKLMGYDTFDQFTEERRSSILTETLRRFSVDDASTTWNKAKQSFRQTGEFGEKRKNSILSSFSSVKKISIVQKTPLSIEGESDDLQERRLSLVPDSEHGEAALPRSNMITAGPTFPGRRRQSVLDLMTFTPSSVSSSLQRTRASIRKISLAPRISLKEEDIYSRRLSQDSTLNITEEINEEDLKECFFDDMVKIPTVTTWNTYLRYFTLHRGLFAVLIWCVLVFLVEVAASLFVLWLLKNNPVNGGNNGTKIANTSYVVVITSSSFYYIFYIYVGVADTLLALSLFRGLPLVHTLITASKILHRKMLHSILHAPMSTFNKLKAGGILNRFSKDIAILDDFLPLTIFDFIQLLFIVVGAIIVVSALQPYIFLATVPGLAVFILLRAYFLHTSQQLKQLESEGRSPIFTHLVTSLKGLWTLRAFRRQTYFETLFHKALNLHTANWFMYLATLRWFQMRIDMIFVLFFIVVTFISILTTGEGEGTTGIILTLAMNIMSTLQWAVNSSIDTDSLMRSVSRVFKFIDIQTEESICTKIMKELHSEDSPNALVIKNEHVKKCDTWPSGGEMVVKDLTVKYVDDGNAILENISFSISPGQRVGLLGRTGSGKSTLLSAFLRMLNIKGEIQIDGVSWNSMTLQEWRKAFGVITQKVFIFSGTFRQNLDPNGKWRDEEIWKVADQVGLKSVIEQFPGQLNFTLVDGGYVLSHGHKQLMCLARSVLSKAKIILLDEPSANLDPITYQVIRRVLRQAFAGCTVVLCEHRIEAMLDCQRFLVIEQGNVWQYESLQALLSEKSVFQRALSSSEKMKLFHGRHSSKQKPRTQITAVKEETEEEVQETRL
With B1 the Vmax [1] was 1.04 mM/s, the Vmax [2] was 0.81 mM/s and the Vmax [3] was 1.13 mM/s. The Vmax [4] was 1.08 mM/s, the Vmax [5] was 1.01 mM/s and the Vmax [6] was 0.97 mM/s. The Vmax [7] was 1.03 mM/s, the Vmax [8] was 1.05 mM/s and the Vmax [9] was 1.06 mM/s. The Vmax [10] was 1.2 mM/s, the Vmax [11] was 1.07 mM/s and the Vmax [12] was 0.94 mM/s. The Vmax [13] was 1.04 mM/s, the Vmax [14] was 1.02 mM/s and the Vmax [15] was 0.99 mM/s. For the same protein, the Vmax [16] was 1.02 mM/s, the Vmax [17] was 1.02 mM/s and the Vmax [18] was 1.06 mM/s.
